Laboratory results published in ChEMBL document CHEMBL4145448, “Broad activity of diphenyleneiodonium analogues against Mycobacterium tuberculosis, malaria parasites and bacterial pathogens” (Eur J Med Chem, 2018).

How the values were obtained:
Plasmodium falciparum = test: Growth inhibition of CQ-sensitive GFP-fused Plasmodium falciparum D10 after 90 hrs by ethidium bromide staining based flow cytometry; type: functional, organism-based; details: D10, 90 h
Summary of the method: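 Parasites cultured in human O+ erythrocytes in RPMI-HEPES pH 7.4 with hypoxanthine, NaHCO3, gentamicin and 0.5% Albumax II under 1% O2/4% CO2 at 37 °C. Synchronised to rings with heparin plus sorbitol. Set up at 1% parasitaemia and 1% haematocrit with 10x compound added. Cultured 90 h to next-cycle trophozoites. Stained with 10 µg/mL ethidium bromide for 1 h, washed, parasitaemia counted by flow cytometry with GFP gating.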

Pseudomonas aeruginosa [1] = test: Antibacterial activity against Pseudomonas aeruginosa ATCC 27853 after 18 hrs by broth microdilution method; type: functional; details: ATCC 27853, 18 h
Summary of the method: (§1)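 Broth microdilution per CLSI in cation-adjusted Mueller-Hinton broth. 100 µL inoculum (~10^6 cfu/mL in CaMHB) mixed with 100 µL CaMHB containing compound, 0 to 128 µM. Incubated 18 h at 37 °C. MIC taken as the lowest concentration with no visible growth. Polymyxin B served as positive control. Isolates were stored at -80 °C in tryptone soy broth with 20% glycerol.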

Pseudomonas aeruginosa [2] = test: Antibacterial activity against Pseudomonas aeruginosa isolate 912 after 18 hrs by broth microdilution method; type: functional; details: isolate 912, 18 h; summary of the method: as §1
Pseudomonas aeruginosa [3] = test: Antibacterial activity against Pseudomonas aeruginosa isolate 19147nm after 18 hrs by broth microdilution method; type: functional; summary of the method: as §1
Pseudomonas aeruginosa [4] = test: Antibacterial activity against Pseudomonas aeruginosa isolate M146201 after 18 hrs by broth microdilution method; type: functional; details: isolate M146201, 18 h; summary of the method: as §1
Acinetobacter baumannii [5] = test: Antibacterial activity against Acinetobacter baumannii ATCC 19606 after 18 hrs by broth microdilution method; type: functional; details: ATCC 19606 = CIP 70.34 = JCM 6841, 18 h; summary of the method: as §1
Acinetobacter baumannii [6] = test: Antibacterial activity against Acinetobacter baumannii ATCC 17978 after 18 hrs by broth microdilution method; type: functional; details: ATCC 17978, 18 h; summary of the method: as §1
Acinetobacter baumannii [7] = test: Antibacterial activity against Acinetobacter baumannii ATCC 19606 col10 after 18 hrs by broth microdilution method; type: functional; details: ATCC 19606 = CIP 70.34 = JCM 6841 col10, 18 h; summary of the method: as §1
Acinetobacter baumannii [8] = test: Antibacterial activity against Acinetobacter baumannii isolate 07AC-336 after 18 hrs by broth microdilution method; type: functional; details: isolate 07AC-336, 18 h; summary of the method: as §1
Acinetobacter baumannii [9] = test: Antibacterial activity against Acinetobacter baumannii ATCC 17978 col10 after 18 hrs by broth microdilution method; type: functional; details: ATCC 17978 col10, 18 h; summary of the method: as §1
Klebsiella pneumoniae [10] = test: Antibacterial activity against Klebsiella pneumoniae isolate M320445 after 18 hrs by broth microdilution method; type: functional; details: isolate M320445, 18 h; summary of the method: as §1
Klebsiella pneumoniae [11] = test: Antibacterial activity against Klebsiella pneumoniae isolate 1 after 18 hrs by broth microdilution method; type: functional; details: isolate 1, 18 h; summary of the method: as §1
Klebsiella pneumoniae [12] = test: Antibacterial activity against Klebsiella pneumoniae isolate 248-33-D after 18 hrs by broth microdilution method; type: functional; summary of the method: as §1
Escherichia coli [13] = test: Antibacterial activity against Escherichia coli N2381 after 18 hrs by broth microdilution method; type: functional; details: N2381, 18 h; summary of the method: as §1
Escherichia coli [14] = test: Antibacterial activity against Escherichia coli N11281 after 18 hrs by broth microdilution method; type: functional; details: N11281, 18 h; summary of the method: as §1
[15] = Selectivity index, ratio of CC50 for human HepG2 cells in presence of 1% FBS to MIC for Pseudomonas aeruginosa isolate 912; type: toxicity; details: read-out: Selectivity Index
Summary of the method: (§2)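 Selectivity index is CC50 (1% FBS) divided by MIC. […] They then got compound at 300 to 0.14 µM (3-fold steps) for 24 h at 37 °C, 5% CO2. Resazurin (10 µM, 2 h) was read at ex/em 560/590 in duplicate wells. For MIC, CLSI broth microdilution was run in CaMHB with ~10^6 cfu/mL inoculum and 0–128 µM compound.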

[16] = Selectivity index, ratio of CC50 for human HepG2 cells in presence of 1% FBS to MIC for Pseudomonas aeruginosa isolate 18878B klon 1; type: toxicity; details: read-out: Selectivity Index; summary of the method: as §2
[17] = Selectivity index, ratio of CC50 for human HepG2 cells in presence of 1% FBS to MIC for Pseudomonas aeruginosa isolate M146201; type: toxicity; details: read-out: Selectivity Index; summary of the method: as §2
[18] = Selectivity index, ratio of CC50 for human HepG2 cells in presence of 1% FBS to MIC for Acinetobacter baumannii ATCC 19606; type: toxicity; details: read-out: Selectivity Index
[19] = Selectivity index, ratio of CC50 for human HepG2 cells in presence of 1% FBS to MIC for Acinetobacter baumannii ATCC 19606 col10; type: toxicity; details: read-out: Selectivity Index
[20] = Selectivity index, ratio of CC50 for human HepG2 cells in presence of 1% FBS to MIC for Acinetobacter baumannii isolate 07AC-336; type: toxicity; details: read-out: Selectivity Index
[21] = Selectivity index, ratio of CC50 for human HepG2 cells in presence of 1% FBS to MIC for Klebsiella pneumoniae ATCC 13883; type: toxicity; details: read-out: Selectivity Index
[22] = Selectivity index, ratio of CC50 for human HepG2 cells in presence of 1% FBS to MIC for Klebsiella pneumoniae isolate 1; type: toxicity; details: read-out: Selectivity Index
[23] = Selectivity index, ratio of CC50 for human HepG2 cells in presence of 1% FBS to MIC for methicillin-resistant Staphylococcus aureus ATCC 43300; type: toxicity; details: read-out: Selectivity Index; summary of the method: as §2
[24] = Selectivity index, ratio of CC50 for human HepG2 cells in presence of 1% FBS to MIC for Klebsiella pneumoniae isolate 248-33-D; type: toxicity; details: read-out: Selectivity Index
[25] = Selectivity index, ratio of CC50 for human HepG2 cells in presence of 1% FBS to MIC for vancomycin-resistant Staphylococcus aureus ATCC 700699; type: toxicity; details: read-out: Selectivity Index; summary of the method: as §2
[26] = test system: Mycobacterium tuberculosis; test: Antimycobacterial activity against Mycobacterium tuberculosis H37Rv ATCC 25618 after 7 days by resazurin dye based assay; type: functional; details: H37Rv ATCC 25618, 168 h
Summary of the method: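 H37Rv grown at 37 °C in 7H9 with 10% ADC, 0.5% glycerol and 0.02% tyloxapol. Compounds serially diluted in water, 0 to 10 µM, in triplicate. Culture adjusted to OD600 0.001 and incubated 7 days at 37 °C. Resazurin (0.05% w/v) added for 4-24 h and fluorescence read at 590 nm. MIC is the lowest concentration giving complete growth inhibition versus untreated. Rifampicin served as control.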

[27] = Selectivity index, ratio of CC50 for human HepG2 cells in presence of 1% FBS to MIC for Mycobacterium tuberculosis H37Rv ATCC 25618; type: toxicity; details: read-out: Selectivity Index
[28] = Selectivity index, ratio of CC50 for human HepG2 cells in presence of 1% FBS to IC50 for CQ-sensitive GFP-fused Plasmodium falciparum D10; type: toxicity; details: read-out: Ratio IC50
[29] = Cytotoxicity against human HepG2 cells after 24 hrs in presence of 1% FBS by resazurin dye based assay; type: cell-based
Summary of the method: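 HepG2 cells seeded at 4000/well in DMEM with 1% FBS and allowed to attach for 24 h at 37 °C, 5% CO2. Compounds added from 300 to 0.14 µM in 3-fold steps and incubated 24 h. 10 µM resazurin added for 2 h, fluorescence read at ex/em 560/590. Percent viability computed relative to untreated and negative controls, duplicate wells.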

SMILES | MIC (Pseudomonas aeruginosa [1]) [µM] | MIC (Pseudomonas aeruginosa [2]) [µM] | MIC (Pseudomonas aeruginosa [3]) [µM] | MIC (Pseudomonas aeruginosa [4]) [µM] | MIC (Acinetobacter baumannii [5]) [µM] | MIC (Acinetobacter baumannii [6]) [µM] | MIC (Acinetobacter baumannii [7]) [µM] | MIC (Acinetobacter baumannii [8]) [µM] | MIC (Acinetobacter baumannii [9]) [µM] | MIC (Klebsiella pneumoniae [10]) [µM] | MIC (Klebsiella pneumoniae [11]) [µM] | MIC (Klebsiella pneumoniae [12]) [µM] | MIC (Escherichia coli [13]) [µM] | MIC (Escherichia coli [14]) [µM] | selectivity ratio [15] | selectivity ratio [16] | selectivity ratio [17] | selectivity ratio [18] | selectivity ratio [19] | selectivity ratio [20] | also measured
Clc1cccc2c1-c1ccccc1[I+]2 | < 0.27 | < 0.27 | < 0.27 | 0.54 | < 0.27 | < 0.27 | < 0.27 | < 0.27 | < 0.27 | 8.6 | 8.6 | 8.6 | 0.54 | 2.2 | < 2.4 | < 2.4 | 1.2 | < 2.4 | < 2.4 | < 2.4 | IC50 (Plasmodium falciparum): 50 nM; selectivity ratio [21]: 0.15; selectivity ratio [22]: 0.08; selectivity ratio [23]: 0.61; selectivity ratio [24]: 0.08; selectivity ratio [25]: 0.61; MIC [26]: 0.28 µM; selectivity ratio [27]: 2.4; selectivity ratio [28]: 13; CC50 at 24 h [29]: 660 nM
Fc1cccc2c1-c1ccccc1[I+]2 | 2.2 | 4.5 | < 0.28 | 1.1 | 0.56 | 0.56 | 0.56 | 1.1 | < 0.28 | 9 | 9 | 9 | 1.1 | 4.5 | 1 | < 16 | 4.1 | 8.2 | 8.2 | 4.1 | IC50 (Plasmodium falciparum): 50 nM; selectivity ratio [21]: 1; selectivity ratio [22]: 0.51; selectivity ratio [23]: 2.1; selectivity ratio [24]: 0.51; selectivity ratio [25]: 2.1; MIC [26]: 0.29 µM; selectivity ratio [27]: 16; selectivity ratio [28]: 96; CC50 at 24 h [29]: 4600 nM
c1ccc2c(c1)[I+]c1c-2ccc2ccccc12 | 8.4 | 2.1 | 2.1 | 8.4 | 4.2 | 1.1 | 1.1 | 8.4 | 0.52 | 17 | 34 | 34 | 8.4 | 17 | 0.34 | 0.34 | 0.09 | 0.17 | 0.69 | 0.09 | IC50 (Plasmodium falciparum): 120 nM; selectivity ratio [21]: 0.09; selectivity ratio [22]: 0.02; selectivity ratio [23]: 0.34; selectivity ratio [24]: 0.02; selectivity ratio [25]: 0.17; MIC [26]: 0.52 µM; selectivity ratio [27]: 2.4; selectivity ratio [28]: 5.8; CC50 at 24 h [29]: 720 nM
Clc1ccc2c(c1)[I+]c1ccccc1-2 | 8.7 | 1.1 | 0.54 | 2.2 | 2.2 | 0.54 | 1.1 | 2.2 | < 0.27 | 8.7 | 17 | 17 | 8.7 | 4.3 | 1 | 2 | 0.51 | 0.51 | 1 | 0.51 | IC50 (Plasmodium falciparum): 70 nM; selectivity ratio [21]: 0.13; selectivity ratio [22]: 0.06; selectivity ratio [23]: 0.51; selectivity ratio [24]: 0.06; selectivity ratio [25]: 0.51; MIC [26]: 0.28 µM; selectivity ratio [27]: 3.9; selectivity ratio [28]: 15; CC50 at 24 h [29]: 1100 nM
COc1ccc2c(c1)[I+]c1ccccc1-2 | > 70 | > 70 | 8.7 | 70 | 18 | 18 | 2.2 | > 70 | 2.2 | 70 | > 70 | > 70 | 35 | > 70 | > 0.11 | 0.39 | 0.11 | 0.39 | 3.1 | > 0.11 | selectivity ratio [21]: > 0.11; selectivity ratio [22]: > 0.11; selectivity ratio [23]: 1.6; selectivity ratio [24]: > 0.11; selectivity ratio [25]: 0.78; MIC [26]: 0.28 µM; selectivity ratio [27]: 24; CC50 at 24 h [29]: 6800 nM
